For data set [1], the target named is T1, Thymidylate synthase (Lactobacillus casei) (UniProt P00469).
T1 sequence (whole entry): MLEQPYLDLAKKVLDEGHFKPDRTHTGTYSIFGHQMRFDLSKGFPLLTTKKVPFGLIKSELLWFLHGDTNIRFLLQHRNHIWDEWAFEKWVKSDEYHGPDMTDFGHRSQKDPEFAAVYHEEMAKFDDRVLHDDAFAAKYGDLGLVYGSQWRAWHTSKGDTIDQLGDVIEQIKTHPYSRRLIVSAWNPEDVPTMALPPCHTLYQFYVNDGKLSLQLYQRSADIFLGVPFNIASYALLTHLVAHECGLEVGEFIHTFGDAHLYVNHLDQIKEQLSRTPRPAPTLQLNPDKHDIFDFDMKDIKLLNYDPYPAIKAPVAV
The experiment in a line: Inhibition of Lactobacillus casei thymidylate synthetase at 1.7 x 10^-6 M relative to control. Particulars: Lacticaseibacillus casei.

In data set [2] the target is T1, Thymidylate synthase (Lactobacillus casei). The experiment in a line: Inhibition of Lactobacillus casei thymidylate synthetase using dl-5,10-Methylene tetrahydropteroyl-L-glutamate as substrate at 1 x 10^-4 M relative to control. Particulars: Lacticaseibacillus casei.
For data set [3] the target is unchanged. The experiment in a line: Inhibition of Lactobacillus casei thymidylate synthetase using dl-5,10-Methylene tetrahydropteroyl-L-glutamate as substrate at 1 x 10^-4 M by spectrophotometric analysis. Particulars: Lacticaseibacillus casei.
Data set [4] shares this target. The experiment in a line: Inhibition of Lactobacillus casei thymidylate synthetase using dl-5,10-Methylene tetrahydropteroyl-L-glutamate as substrate at 9.2 x 10^-5 M by spectrophotometric analysis. The settings on record: Lacticaseibacillus casei.
Data set [5] has the same target. The experiment in a line: Inhibition of Lactobacillus casei thymidylate synthetase using dl-5,10-Methylene tetrahydropteroyl-L-glutamate as substrate at 9.2 x 10^-5 M relative to control. The settings on record: Lacticaseibacillus casei.
The target is the same in data set [6]. The experiment in a line: Activity of Lactobacillus casei thymidylate synthetase assessed as release of [3H] from [5-3H]-deoxyuridine 5' phosphate at 3 x 10^-4 M. Particulars: Lacticaseibacillus casei.
Data set [7] shares this target. The experiment in a line: Activity of Lactobacillus casei thymidylate synthetase at 3 x 10^-4 M by spectrophotometric analysis. Particulars: Lacticaseibacillus casei.
The subject of data set [8] is Pediococcus. The experiment in a line: Induction of growth of Pediococcus cerevisiae ATCC 8081 up to 5 ug/mL. Type of data set: functional.
Data set [9] has as its system Enterococcus faecium. The experiment in a line: Growth inhibition of Streptococcus faecium ATCC 8043 up to 5 ug/mL. Type of data set: functional, organism-based. A digest of the protocol: (§1)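 Media were as follows. L. casei ATCC 7469 was grown on folate assay broth with folate at 1 ng/mL. P. cerevisiae ATCC 8081 was grown on CF assay medium with dl-5-formyltetrahydrofolate at 1 ng/mL. S. faecium ATCC 8043 was grown on Flynn medium with folate at 1 ng/mL.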

Data set [10] has as its system Lacticaseibacillus casei. The experiment in a line: Growth inhibition of Lactobacillus casei ATCC 7469 up to 5 ug/mL. Format: functional, organism-based. A digest of the protocol:
as §1

Data set [11] deals with Lacticaseibacillus casei. The experiment in a line: Induction of growth of Lactobacillus casei ATCC 7469 up to 5 ug/mL. Format: functional, organism-based.
For data set [12], the system named is Pediococcus. The experiment in a line: Growth inhibition of Pediococcus cerevisiae ATCC 8081 up to 5 ug/mL. Type of data set: functional. Put shortly:
as §1

The subject of data set [13] is Enterococcus faecium. The experiment in a line: Induction of growth of Streptococcus faecium ATCC 8043 up to 5 ug/mL. Format: functional, organism-based.
Data set [14] deals with T1, Thymidylate synthase (Lactobacillus casei). The experiment in a line: Inhibition of Lactobacillus casei thymidylate synthetase using dl-5,10-Methylene tetrahydropteroyl-L-glutamate as substrate at 3.3 x 10^-5 M relative to control. The settings on record: Lacticaseibacillus casei.
Data set [15] shares this target. The experiment in a line: Inhibition of Lactobacillus casei thymidylate synthetase using dl-5,10-Methylene tetrahydropteroyl-L-glutamate as substrate at 3.3 x 10^-5 M by spectrophotometric analysis. Particulars: Lacticaseibacillus casei.
For data set [16] the target is unchanged. The experiment in a line: Activity of Lactobacillus casei thymidylate synthetase at 7 x 10^-5 M by spectrophotometric analysis. The settings on record: Lacticaseibacillus casei.
Data set [17] has the same target. The experiment in a line: Inhibition of Lactobacillus casei thymidylate synthetase using l-5,10-Methylene tetrahydropteroyl-L-glutamate as substrate at 6.3 x 10^-5 M by spectrophotometric analysis. The settings on record: Lacticaseibacillus casei.
For data set [18] the target is unchanged. The experiment in a line: Inhibition of Lactobacillus casei thymidylate synthetase using l-5,10-Methylene tetrahydropteroyl-L-glutamate as substrate at 6.3 x 10^-5 M relative to control. Particulars: Lacticaseibacillus casei.
The target of data set [19] is Dihydrofolate reductase (Lactobacillus casei) (UniProt P00381). The experiment in a line: Inhibition of Lactobacillus casei dihydrofolate reductase using 7,8-Dihydropteroyl-L-glutamate as substrate at 1.5 x 10^-5 M by spectrophotometric analysis. Particulars: Lacticaseibacillus casei.
The target in data set [20] is T1, Thymidylate synthase (Lactobacillus casei). The experiment in a line: Activity of Lactobacillus casei thymidylate synthetase at 4.5 x 10^-5 M by spectrophotometric analysis. Particulars: Lacticaseibacillus casei.
Data set [21] shares this target. The experiment in a line: Inhibition of Lactobacillus casei thymidylate synthetase using dl-5,10-Methylene tetrahydropteroyl-L-glutamate as substrate at 2.4 x 10^-5 M relative to control. The settings on record: Lacticaseibacillus casei.
Data set [22] has the same target. The experiment in a line: Activity of Lactobacillus casei thymidylate synthetase assessed as release of [3H] from [5-3H]-deoxyuridine 5' phosphate at 4.5 x 10^-5 M. Particulars: Lacticaseibacillus casei.
Data set [23] has the same target. The experiment in a line: Inhibition of Lactobacillus casei thymidylate synthetase using dl-5,10-Methylene tetrahydropteroyl-L-glutamate as substrate at 2.4 x 10^-5 M by spectrophotometric analysis. Particulars: Lacticaseibacillus casei.
The target of data set [24] is Dihydrofolate reductase (Lactobacillus casei) (UniProt P00381). The experiment in a line: Inhibition of Lactobacillus casei dihydrofolate reductase using 7,8-Dihydropteroyl-L-glutamate as substrate at 1.5 x 10^-5 M relative to control. The settings on record: Lacticaseibacillus casei.
The target of data set [25] is T1, Thymidylate synthase (Lactobacillus casei). The experiment in a line: Inhibition of Lactobacillus casei thymidylate synthetase using dl-5,10-Methylene tetrahydropteroyl-L-glutamate as substrate at 1.3 x 10^-5 M relative to control. Particulars: Lacticaseibacillus casei.
The target is the same in data set [26]. The experiment in a line: Inhibition of Lactobacillus casei thymidylate synthetase using dl-5,10-Methylene tetrahydropteroyl-L-glutamate as substrate at 1.3 x 10^-5 M by spectrophotometric analysis. The settings on record: Lacticaseibacillus casei.
Substrate in data set [27]: Nc1nc(=O)c2c([nH]1)NCC1CN(c3ccc(C(=O)N[C@@H](CCC(=O)O)C(=O)O)cc3)CN21
The experiment in a line: Activity of Lactobacillus casei thymidylate synthetase by spectrophotometric analysis. Particulars: Lacticaseibacillus casei.

The source made the active and inactive calls. No cut-off for these calls is given here. Some results are limits rather than exact numbers.

Sequence of Dihydrofolate reductase (Lactobacillus casei) (P00381 whole entry): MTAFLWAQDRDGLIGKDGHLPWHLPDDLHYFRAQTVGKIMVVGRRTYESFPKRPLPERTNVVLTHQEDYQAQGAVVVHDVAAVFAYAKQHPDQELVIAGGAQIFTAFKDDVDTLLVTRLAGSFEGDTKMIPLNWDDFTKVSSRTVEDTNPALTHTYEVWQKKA

With `CN(Cc1ccc2nc(N)nc(O)c2c1)c1ccc(C(=O)N[C@@H](CCC(=O)O)C(=O)O)cc1`, the inhibition in data set [1] was 83%.
For the molecule `Nc1nc(=O)c2c([nH]1)NCC(CNc1ccc(C(=O)N[C@@H](CCC(=O)O)C(=O)O)cc1)=N2`, the inhibition in data set [2] is 26%. The molecule further registered a deltaOD in data set [3] of 0.02 min⁻¹.
`Nc1nc2c(c(=O)[nH]1)N=C(CNc1ccc(C(=O)N[C@H](CCC(=O)O)C(=O)O)cc1)CN2` registered a deltaOD in data set [4] of 0.027 min⁻¹. This molecule had an inhibition in data set [5] of 10%.
In the case of `Nc1nc(=O)c2c([nH]1)NCC1CN(c3ccc(C(=O)N[C@@H](CCC(=O)O)C(=O)O)cc3)CN21` (mixture of isomers), in [6], the Activity was determined as 71000 cpm. This molecule came in with a deltaOD in data set [7] of 0.03 min⁻¹. In addition, the outcome with Pediococcus [8], with Lacticaseibacillus casei [11] and in the data set with Enterococcus faecium [13] was inactive. The “growth inhibition (GI)” value in the data set on Enterococcus faecium [9], in the data set with Lacticaseibacillus casei [10] and in the data set with Pediococcus [12] was “inactive” throughout.
Take `Nc1nc2c(c(=O)[nH]1)N1CN(c3ccc(C(=O)N[C@H](CCC(=O)O)C(=O)O)cc3)CC1CN2` (mixture of isomers): in data set [14], the inhibition is 0%. The values for the deltaOD in data set [15] and in data set [16] were 0.03 min⁻¹ and 0 min⁻¹, respectively. The outcome in the data set with Pediococcus [8], in the data set on Lacticaseibacillus casei [11] and with Enterococcus faecium [13] was inactive. Besides, the “growth inhibition (GI)” value in the data set on Enterococcus faecium [9], in the data set on Lacticaseibacillus casei [10] and in the data set on Pediococcus [12] was “inactive” each time.
Molecule `Nc1nc(=O)c2c([nH]1)NCC1CN(c3ccc(C(=O)N[C@@H](CCC(=O)O)C(=O)O)cc3)CN21` (stereo in doubt) came in with a deltaOD in data set [17] of 0.02 min⁻¹. Also, in data set [18], the inhibition was found to be 14%. The result in the data set on Pediococcus [8], with Lacticaseibacillus casei [11] and in the data set on Enterococcus faecium [13] was inactive. The “growth inhibition (GI)” value in the data set on Enterococcus faecium [9], in the data set on Lacticaseibacillus casei [10] and in the data set with Pediococcus [12] was “inactive” throughout.
For `Nc1nc2c(c(=O)[nH]1)N1CN(c3ccc(C(=O)N[C@H](CCC(=O)O)C(=O)O)cc3)CC1CN2` (stereo in doubt; form 1), the result with Pediococcus [8], with Lacticaseibacillus casei [11] and with Enterococcus faecium [13] was inactive. Besides, the results for the deltaOD in data set [19], in [20] and in data set [23] were 0.032 min⁻¹, 0 min⁻¹ and 0.03 min⁻¹, respectively. For the same molecule, the “growth inhibition (GI)” value with Enterococcus faecium [9], in the data set on Lacticaseibacillus casei [10] and with Pediococcus [12] was “inactive” throughout. Also, the inhibition in [21] and in [24] was 0% in each case. The Activity in data set [22] was < 2000 cpm.
For the molecule `Nc1nc2c(c(=O)[nH]1)N1CN(c3ccc(C(=O)N[C@H](CCC(=O)O)C(=O)O)cc3)CC1CN2` (stereo in doubt; form 2), the inhibition in data set [25] and in data set [24] was 0% in each case. Further, the result with Pediococcus [8], in the data set on Lacticaseibacillus casei [11] and in the data set on Enterococcus faecium [13] was inactive. Further, the deltaOD in data set [19] amounted to 0.032 min⁻¹; in data set [20], 0 min⁻¹; in data set [26], 0.03 min⁻¹. Moreover, the “growth inhibition (GI)” value in the data set on Enterococcus faecium [9], in the data set with Lacticaseibacillus casei [10] and with Pediococcus [12] was “inactive” each time. For the same molecule, the Activity in data set [22] was < 2000 cpm.

B1: Thymidylate synthase (Lactobacillus casei), P00469 (protein)
chain: T1 sequence (whole entry)
With B1, the Km in data set [27] was found to be 15 µM.
